Among all 11,000 compounds or so, about 510 (4.6%) were called active.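 How the source made its calls: active means inhibition of at least 40% at 10 µM in either of the two replicates; inactive means the rest.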 Only a selection was taken, and actives are over-represented in it overall.
Test system: intestinal alkaline phosphatase [Mus musculus]
Test: mouse intestinal phosphatase enzyme inhibition – biochemical, luminescence, single concentration, confirmation (AID 434971);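 further: plate controls were DMSO wells with enzyme for no effect and buffer wells lacking enzyme for full effect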
Conditions: purified mouse IAP, CDP-Star luminescence, 30 min; at 10 µM; hits give high values
In short: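 Assay system: Mouse IAP enzyme | Control set: no-enzyme negative control wells | Timing: 30 min reaction at room temperature | Probe or stimulus: CDP-Star | Medium: DEA buffer containing ZnCl2 and MgCl2 | Technique: Luminescence from CDP-Star dephosphorylation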

inhibition, inactive:
CCn1cc(CN2CCC(C(=O)Nc3cccc(-c4cccc(Cl)c4)c3)CC2)cn1 -329%, COc1ccc(NC(=O)NC2CC3CCCC(C2)N3Cc2ccccc2)cc1 (stereo not given) -171%, Cc1cccc(CN2CCC(CNC(=O)Nc3ccc(F)c(Cl)c3)CC2)c1 -115%, COC(=O)c1ccc(NC(=O)Nc2ccc(C)cc2)cc1 -115%, Cc1ccc(C)c(CN2CCC(CNC(=O)Nc3ccc(C)c(F)c3)CC2)c1 -116%, CC(C)S(=O)(=O)c1csc(NC(=O)Nc2ccc(Cl)cc2)c1Cl -116%, Cc1cc(C)cc(NC(=O)NC2CCCCCCC2)c1 -237%, Cc1cc(NC(=O)Nc2ccc(Cl)cc2)n(-c2ccccc2)n1 -107%, O=C(Nc1cccc(-c2cccc(Cl)c2)c1)C1CCN(C2CCC2)CC1 -294%, COc1ccc(CN2CCC(n3nccc3NC(=O)CCCc3ccccc3)CC2)cc1C -140%, OCCCN1c2ccccc2Nc2nnc(-c3ccccc3)cc21 -208%, CCc1ccc(NC(=O)NC(C)c2ccc3c(c2)OCO3)cc1 (stereo not given) -166%, c1ccc(-c2cc3c(NCC4COc5ccccc5O4)ncnc3s2)cc1 (stereo not given) -97.1%, CCn1cc(CN2CCC(C(=O)Nc3cccc(-c4cccc(Cl)c4)c3)CC2)c(C)n1 -396%, C#CCOCCOCCOCCNc1nc(N2CCN(C(=O)CCCCCCCCCCNC(=O)Cn3cc(CCCCCN)nn3)CC2)nc(N2CCN(C(=O)CCCCCCCCCCNC(=O)[C@H](CO)n3cc(CCCSC)nn3)CC2)n1 -153%, O=C(Nc1cccc(F)c1)NC1CCCCCCC1 -142%

inhibition, active:
COc1ccc(OC)c(Nc2nc(-c3ccc(O)c(O)c3)cs2)c1 74.3%, COc1ccccc1-n1c(-c2cc(-c3ccco3)[nH]n2)n[nH]c1=S 68.7%, Cc1ccc(Cc2cnc(N)s2)o1 58.5%, Oc1ccc(CNc2ccccc2O)cc1 41.2%, NS(=O)(=O)c1ccc(-c2ccc(/C=C3\SC(=O)NC3=O)o2)cc1 68.1%, c1ccc(CSc2nnc(-c3ccco3)c(-c3ccco3)n2)cc1 69%, COc1cccc(/C=N\NC(=O)C2=NNC(=O)C2C)c1O (stereo not given) 60.2%, O=C(CCCN1C(=O)/C(=C/c2ccco2)SC1=S)Nc1ccccc1 49.1%, O=C(Nc1nc(-c2ccco2)c(-c2ccco2)s1)c1ccco1 74.3%, Nc1ccc2nc3c(=O)[nH]c(=S)[nH]c3nc2c1 78.3%, O=C(CCCN1C(=O)/C(=C\c2ccco2)SC1=S)Nc1cccc2ccccc12 49.1%, COc1cc(/C=N\Nc2nc(-c3cccs3)c(NC(C)=O)s2)ccc1O 47%, Clc1ccccc1CSc1nnc(-c2ccco2)c(-c2ccco2)n1 71.8%, O=[N+]([O-])c1cc(Cl)cc(/C=N/NC(=S)Nc2cc(S(=O)(=O)N3CCOCC3)ccc2Cl)c1O 40.3%, Oc1cc(O)c2c(c1)OC(c1ccc(O)c(O)c1)C(O)C2 (stereo not given) 84.5%, CCN(c1ccccc1)S(=O)(=O)c1ccc2[nH]c(=O)[nH]c2c1 73.4%, O=c1[nH]c(=S)[nH]c2[nH]c(=S)[nH]c12 81.9%, COc1cc(C(=O)Nn2c(O)c(C3=c4ccccc4=NC3=O)sc2=S)ccc1O 93.1%, O=c1ccc2c(-c3ccccc3S(=O)(=O)O)c3ccc(O)c(O)c3oc-2c1O 79.7%
